Measured values reported in ChEMBL document CHEMBL3425511 (J Med Chem, 2015).
Activity calls are given as the source filed them. No cut-off for these calls is given here.

Experiments:
[1] = Oral bioavailability in rat at 10 mg/kg; assay type: ADME, organism-based; settings: in vivo
Procedure, shortened: (§1)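 Oral dosing at 10 mg/kg as a solution of the sodium salt in 20% HPβCD, n = 4 animals per group.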

[2] = system: Rattus norvegicus; assay: Reversal of complete freund's adjuvant-induced thermal hypersensitivity in Sprague-Dawley rat at 10 mg/kg, po measured after 30 to 180 mins; assay type: functional, organism-based; parameters: dose 10 mg/kg
[3] = Half life in mouse at 10 mg/kg, po; assay type: ADME, organism-based; parameters: dose 10 mg/kg, route oral; settings: in vivo; procedure, shortened: as §1
[4] = Metabolic stability in dog liver microsomes assessed as compound remaining after 10 mins; assay type: ADME, Canis lupus familiaris; settings: read-out: Stability
Procedure, shortened: (§2)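 Compound incubated 10 min with liver microsomes of the stated species; amount of parent remaining reported as percent.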

[5] = system: Rattus norvegicus; assay: Reversal of carrageenan-induced thermal hypersensitivity in po dosed Sprague-Dawley rat assessed as plasma concentration required to reach ED50 measured at 100 mins; assay type: functional
Procedure, shortened: (§3)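 Rats dosed orally 100 min before radiant-heat testing. For CFA, plasma taken right after behavioural testing; for carrageenan, taken from a separate group dosed identically. Blood collected on lithium heparin and centrifuged, plasma stored at −80 °C. Plasma levels matching ED50 and ED80 (EC50/EC80) computed from the dose−response data.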

[6] = molecular target: T1, Transient receptor potential cation channel subfamily V member 2 (Homo sapiens) (UniProt Q9Y5S1); assay: Effect on TRPV2 (unknown origin)
T1 sequence (whole entry): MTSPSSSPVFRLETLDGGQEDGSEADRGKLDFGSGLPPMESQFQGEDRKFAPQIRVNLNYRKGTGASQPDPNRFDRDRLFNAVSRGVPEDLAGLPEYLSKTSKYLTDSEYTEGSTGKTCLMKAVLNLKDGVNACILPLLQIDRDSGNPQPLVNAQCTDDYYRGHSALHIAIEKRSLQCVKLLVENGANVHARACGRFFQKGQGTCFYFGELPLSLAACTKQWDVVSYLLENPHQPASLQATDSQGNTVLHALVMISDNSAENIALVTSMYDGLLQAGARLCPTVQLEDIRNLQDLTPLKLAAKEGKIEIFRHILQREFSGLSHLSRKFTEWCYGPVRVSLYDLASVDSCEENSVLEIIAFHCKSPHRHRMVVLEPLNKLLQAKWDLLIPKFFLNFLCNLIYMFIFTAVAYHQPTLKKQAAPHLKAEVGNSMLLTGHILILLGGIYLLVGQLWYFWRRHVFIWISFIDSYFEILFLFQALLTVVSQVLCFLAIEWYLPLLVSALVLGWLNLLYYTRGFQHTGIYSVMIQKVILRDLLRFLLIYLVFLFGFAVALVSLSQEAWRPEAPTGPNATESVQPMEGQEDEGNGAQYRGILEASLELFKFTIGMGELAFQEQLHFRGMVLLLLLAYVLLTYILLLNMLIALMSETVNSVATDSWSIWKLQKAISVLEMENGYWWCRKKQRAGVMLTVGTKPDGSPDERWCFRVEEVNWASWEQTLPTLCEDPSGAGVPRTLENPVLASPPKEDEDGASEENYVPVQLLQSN

[7] = molecular target: Cytochrome P450 3A4 (Homo sapiens, UniProt P08684); assay: Inhibition of CYP3A4 in human liver microsomes; assay type: ADME
[8] = Half life in rat at 10 mg/kg, po; assay type: ADME, organism-based; parameters: dose 10 mg/kg, route oral; settings: in vivo; procedure, shortened: as §1
[9] = Volume of distribution at steady state in mouse at 2 mg/kg, iv; assay type: ADME, organism-based; parameters: dose 2 mg/kg, route intravenous; settings: in vivo, read-out: Vdss
Procedure, shortened: (§4)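 Intravenous dosing at 2 mg/kg as a solution of the sodium salt in 20% HPβCD, n = 4 animals per group. Vss derived from the plasma pharmacokinetic profile.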

[10] = Cmax in rat at 10 mg/kg, po; assay type: ADME, organism-based; parameters: dose 10 mg/kg, route oral; settings: in vivo; procedure, shortened: as §1
[11] = Clearance in rat at 2 mg/kg, iv; assay type: ADME, organism-based; parameters: dose 2 mg/kg, route intravenous; settings: in vivo
Procedure, shortened: (§5)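 Intravenous dosing at 2 mg/kg as a solution of the sodium salt in 20% HPβCD, n = 4 animals per group.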

[12] = Metabolic stability in rat liver microsomes assessed as compound remaining after 10 mins; assay type: ADME; settings: liver microsomes, read-out: Stability; procedure, shortened: as §2
[13] = molecular target: Voltage-gated inwardly rectifying potassium channel KCNH2 (Homo sapiens, UniProt Q12809); assay: Displacement of [3H]-astemizole from recombinant human ERG at 10 uM
[14] = system: Rattus norvegicus; assay: Reversal of complete freund's adjuvant-induced thermal hypersensitivity in po dosed Sprague-Dawley rat assessed as plasma concentration required to reach ED50 measured at 100 mins; assay type: functional; procedure, shortened: as §3
[15] = Cmax in dog at 10 mg/kg, po; assay type: ADME, organism-based, Canis lupus familiaris; parameters: dose 10 mg/kg, route oral; settings: in vivo; procedure, shortened: as §1
[16] = system: Canis familiaris; assay: AUC in dog at 10 mg/kg, po; assay type: ADME, organism-based, Canis lupus familiaris, Plasma; parameters: dose 10 mg/kg, route oral; settings: in vivo; procedure, shortened: as §1
[17] = Half life in rat at 2 mg/kg, iv; assay type: ADME, organism-based; parameters: dose 2 mg/kg, route intravenous; settings: in vivo; procedure, shortened: as §5
[18] = molecular target: Transient receptor potential cation channel subfamily A member 1 (Homo sapiens) (UniProt O75762); assay: Effect on TRPA1 (unknown origin)
[19] = Oral bioavailability in mouse at 10 mg/kg; assay type: ADME, organism-based; settings: in vivo; procedure, shortened: as §1
[20] = Half life in dog at 10 mg/kg, po; assay type: ADME, organism-based, Canis lupus familiaris; parameters: dose 10 mg/kg, route oral; settings: in vivo; procedure, shortened: as §1
[21] = Half life in mouse at 2 mg/kg, iv; assay type: ADME, organism-based; parameters: dose 2 mg/kg, route intravenous; settings: in vivo; procedure, shortened: as §5
[22] = Volume of distribution at steady state in dog at 2 mg/kg, iv; assay type: ADME, organism-based, Canis lupus familiaris; parameters: dose 2 mg/kg, route intravenous; settings: in vivo, read-out: Vdss; procedure, shortened: as §4
[23] = Clearance in mouse at 2 mg/kg, iv; assay type: ADME, organism-based; parameters: dose 2 mg/kg, route intravenous; settings: in vivo; procedure, shortened: as §5
[24] = system: Rattus norvegicus; assay: Reversal of carrageenan-induced thermal hypersensitivity in po dosed Sprague-Dawley rat assessed as plasma concentration required to reach ED80 measured at 100 mins; assay type: functional; procedure, shortened: as §3
[25] = molecular target: Transient receptor potential cation channel subfamily V member 1 (Rattus norvegicus, UniProt O35433); assay: Antagonist activity at recombinant rat TRPV1 expressed in HEK293 cells assessed as inhibition of capsaicin-induced Ca2+ influx preincubated for 5 mins followed by capsaicin challenge; assay type: cell-based
Procedure, shortened: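 HEK293 stably expressing rat TRPV1, plated one day before on poly-D-lysine and loaded with Calcium 3 dye for 35 min at 37 °C, then 25 min at room temperature. Fluorescence Ca2+ read (FLIPR or FDSS) for 5 min with compound, then capsaicin to final 0.020−0.030 μM (~80% max response). Data normalised to 90/100 μM and 0.6 pM capsaicin.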

[26] = Half life in dog at 2 mg/kg, iv; assay type: ADME, organism-based, Canis lupus familiaris; parameters: dose 2 mg/kg, route intravenous; settings: in vivo; procedure, shortened: as §5
[27] = molecular target: T2, Cytochrome P450 1A2 (Homo sapiens, UniProt P05177); assay: Inhibition of CYP1A2 in human liver microsomes; assay type: ADME
T2 sequence (P05177 whole entry): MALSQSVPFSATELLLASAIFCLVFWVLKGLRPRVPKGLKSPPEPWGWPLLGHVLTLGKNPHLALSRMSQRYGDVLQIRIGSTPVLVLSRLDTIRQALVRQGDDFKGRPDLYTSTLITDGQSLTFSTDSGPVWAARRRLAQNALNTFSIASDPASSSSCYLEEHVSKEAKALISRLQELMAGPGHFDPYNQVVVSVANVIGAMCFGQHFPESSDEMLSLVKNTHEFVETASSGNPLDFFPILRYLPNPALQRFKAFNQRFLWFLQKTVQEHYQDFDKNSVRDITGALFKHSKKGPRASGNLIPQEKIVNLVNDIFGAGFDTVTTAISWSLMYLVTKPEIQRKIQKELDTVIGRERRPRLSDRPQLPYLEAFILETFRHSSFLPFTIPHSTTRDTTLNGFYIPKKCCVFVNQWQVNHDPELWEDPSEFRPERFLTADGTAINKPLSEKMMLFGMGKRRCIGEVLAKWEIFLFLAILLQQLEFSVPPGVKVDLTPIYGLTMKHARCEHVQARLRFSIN

Sequence of Voltage-gated inwardly rectifying potassium channel KCNH2 (Q12809 whole entry): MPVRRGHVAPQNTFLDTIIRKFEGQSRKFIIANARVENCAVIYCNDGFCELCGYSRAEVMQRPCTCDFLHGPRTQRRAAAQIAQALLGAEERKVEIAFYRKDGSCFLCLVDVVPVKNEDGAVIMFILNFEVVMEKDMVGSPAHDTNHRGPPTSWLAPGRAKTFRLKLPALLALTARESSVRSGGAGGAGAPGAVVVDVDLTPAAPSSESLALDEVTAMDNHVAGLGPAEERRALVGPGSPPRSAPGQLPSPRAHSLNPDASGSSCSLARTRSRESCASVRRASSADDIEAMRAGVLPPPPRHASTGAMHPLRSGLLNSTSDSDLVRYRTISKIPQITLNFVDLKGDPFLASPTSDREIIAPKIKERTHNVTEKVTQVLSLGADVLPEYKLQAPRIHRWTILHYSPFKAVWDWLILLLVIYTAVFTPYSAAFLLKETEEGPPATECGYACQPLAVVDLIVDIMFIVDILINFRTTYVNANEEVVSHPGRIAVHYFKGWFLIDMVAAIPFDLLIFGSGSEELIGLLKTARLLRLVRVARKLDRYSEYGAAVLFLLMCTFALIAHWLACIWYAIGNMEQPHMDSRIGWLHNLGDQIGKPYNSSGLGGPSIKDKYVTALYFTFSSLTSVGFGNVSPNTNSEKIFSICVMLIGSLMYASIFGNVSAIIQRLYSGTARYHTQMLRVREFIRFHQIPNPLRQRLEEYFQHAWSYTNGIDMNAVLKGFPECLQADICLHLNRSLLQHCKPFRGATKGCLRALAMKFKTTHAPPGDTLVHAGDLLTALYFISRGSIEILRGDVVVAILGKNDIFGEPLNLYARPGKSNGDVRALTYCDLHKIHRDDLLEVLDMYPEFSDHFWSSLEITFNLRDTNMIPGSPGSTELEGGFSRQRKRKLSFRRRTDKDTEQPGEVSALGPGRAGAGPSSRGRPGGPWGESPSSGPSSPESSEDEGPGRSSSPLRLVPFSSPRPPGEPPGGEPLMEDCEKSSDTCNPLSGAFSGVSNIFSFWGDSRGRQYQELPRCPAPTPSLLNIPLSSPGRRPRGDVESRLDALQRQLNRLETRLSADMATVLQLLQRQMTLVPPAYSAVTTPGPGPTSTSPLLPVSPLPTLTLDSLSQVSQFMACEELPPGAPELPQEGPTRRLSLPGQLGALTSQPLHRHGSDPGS
Sequence of Cytochrome P450 3A4 (P08684 whole entry): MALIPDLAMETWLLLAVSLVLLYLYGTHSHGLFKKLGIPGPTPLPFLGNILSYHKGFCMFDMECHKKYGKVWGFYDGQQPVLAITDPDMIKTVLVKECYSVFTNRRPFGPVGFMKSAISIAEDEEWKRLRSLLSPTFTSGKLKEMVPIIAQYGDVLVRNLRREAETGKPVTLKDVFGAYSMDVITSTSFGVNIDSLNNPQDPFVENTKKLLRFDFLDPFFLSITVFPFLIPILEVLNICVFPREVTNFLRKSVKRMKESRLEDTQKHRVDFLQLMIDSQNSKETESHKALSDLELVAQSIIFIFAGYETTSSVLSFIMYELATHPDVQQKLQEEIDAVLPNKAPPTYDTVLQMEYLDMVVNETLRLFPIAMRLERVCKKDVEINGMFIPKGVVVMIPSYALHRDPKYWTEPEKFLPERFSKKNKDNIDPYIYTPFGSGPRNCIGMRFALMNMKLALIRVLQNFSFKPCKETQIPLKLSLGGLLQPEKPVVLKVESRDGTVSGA
Sequence of Transient receptor potential cation channel subfamily A member 1 (Homo sapiens) (O75762 whole entry): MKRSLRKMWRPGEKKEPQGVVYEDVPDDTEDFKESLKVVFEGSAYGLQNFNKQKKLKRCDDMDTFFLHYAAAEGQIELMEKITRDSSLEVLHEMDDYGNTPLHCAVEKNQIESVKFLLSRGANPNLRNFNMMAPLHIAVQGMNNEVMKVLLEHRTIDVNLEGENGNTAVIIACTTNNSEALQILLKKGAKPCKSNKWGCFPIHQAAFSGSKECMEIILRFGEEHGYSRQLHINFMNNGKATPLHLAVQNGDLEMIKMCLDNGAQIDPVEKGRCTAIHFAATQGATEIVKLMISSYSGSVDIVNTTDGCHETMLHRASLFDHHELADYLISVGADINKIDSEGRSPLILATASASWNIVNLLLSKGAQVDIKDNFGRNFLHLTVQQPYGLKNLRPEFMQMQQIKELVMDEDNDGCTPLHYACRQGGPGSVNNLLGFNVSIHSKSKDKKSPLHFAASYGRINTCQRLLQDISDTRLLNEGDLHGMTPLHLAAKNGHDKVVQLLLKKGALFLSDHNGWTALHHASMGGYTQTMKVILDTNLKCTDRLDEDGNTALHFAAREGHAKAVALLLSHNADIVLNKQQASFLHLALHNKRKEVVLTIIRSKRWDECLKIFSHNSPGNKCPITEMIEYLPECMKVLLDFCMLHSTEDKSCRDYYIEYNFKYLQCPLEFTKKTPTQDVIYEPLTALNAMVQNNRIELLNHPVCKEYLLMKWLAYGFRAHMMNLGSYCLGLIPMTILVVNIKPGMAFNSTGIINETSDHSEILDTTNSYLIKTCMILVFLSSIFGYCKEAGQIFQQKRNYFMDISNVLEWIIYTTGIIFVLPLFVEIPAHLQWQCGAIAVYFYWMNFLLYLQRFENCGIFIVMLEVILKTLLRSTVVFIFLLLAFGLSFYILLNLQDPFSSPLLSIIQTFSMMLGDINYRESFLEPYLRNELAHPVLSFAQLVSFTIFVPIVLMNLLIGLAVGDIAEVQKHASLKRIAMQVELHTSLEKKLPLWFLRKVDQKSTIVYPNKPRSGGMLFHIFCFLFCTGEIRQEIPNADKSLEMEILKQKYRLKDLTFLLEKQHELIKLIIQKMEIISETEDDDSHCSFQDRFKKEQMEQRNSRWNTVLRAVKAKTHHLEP
Sequence of Transient receptor potential cation channel subfamily V member 1 (O35433 whole entry): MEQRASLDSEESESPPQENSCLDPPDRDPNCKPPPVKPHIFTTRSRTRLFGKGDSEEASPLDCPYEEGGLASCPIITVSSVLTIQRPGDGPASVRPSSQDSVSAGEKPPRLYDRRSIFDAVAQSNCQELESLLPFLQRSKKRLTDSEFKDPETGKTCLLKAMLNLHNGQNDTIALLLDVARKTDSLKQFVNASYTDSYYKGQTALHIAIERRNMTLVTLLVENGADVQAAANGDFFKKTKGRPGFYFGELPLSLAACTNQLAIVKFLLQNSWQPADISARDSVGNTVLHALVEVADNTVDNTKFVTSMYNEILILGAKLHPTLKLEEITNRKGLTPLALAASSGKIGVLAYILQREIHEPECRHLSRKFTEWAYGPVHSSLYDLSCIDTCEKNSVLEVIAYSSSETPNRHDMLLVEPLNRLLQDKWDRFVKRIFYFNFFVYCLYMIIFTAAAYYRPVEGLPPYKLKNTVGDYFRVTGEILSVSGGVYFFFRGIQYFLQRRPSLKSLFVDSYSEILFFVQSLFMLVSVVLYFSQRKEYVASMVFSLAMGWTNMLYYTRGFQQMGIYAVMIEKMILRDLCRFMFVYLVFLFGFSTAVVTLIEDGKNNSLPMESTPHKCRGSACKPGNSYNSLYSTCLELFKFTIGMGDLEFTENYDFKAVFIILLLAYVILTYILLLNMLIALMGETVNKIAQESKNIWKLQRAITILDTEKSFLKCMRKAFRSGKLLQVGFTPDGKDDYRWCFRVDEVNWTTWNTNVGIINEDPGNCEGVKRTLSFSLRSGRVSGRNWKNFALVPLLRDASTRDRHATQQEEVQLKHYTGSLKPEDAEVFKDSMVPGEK

Q: What does the source list for `CC(C)(O)c1ccccc1-c1ccc2[nH]c(/C=C/c3ccc(C(F)(F)F)cc3)nc2c1`?
A: bioavailability [1]: 51%; Activity [2]: Active; half-life [3]: 352 min; remaining at 10 min [4]: 36%; Activity [5]: 3.8 ng/mL; Activity [6]: inactive; IC50 [7]: > 25 µM; half-life [8]: 228 min; Vd [9]: 2.5 L/kg; Cmax [10]: 421 ng/mL; clearance [11]: 33 mL/min/kg; remaining at 10 min [12]: 93%; inhibition (INH) [13]: Not Active; Activity [14]: 41.9 ng/mL; Cmax [15]: 1610 ng/mL; AUC [16]: 4186 ng·h/mL; half-life [17]: 204 min; Activity [18]: inactive; bioavailability [19]: 83.3%; half-life [20]: 84 min; half-life [21]: 165 min; Vd [22]: 2.7 L/kg; clearance [23]: 10.5 mL/min/kg; Activity [24]: 9.2 ng/mL; IC50 [25]: 21 nM; half-life [26]: 66 min; IC50 [27]: > 25 µM
